Reference: article PMC7814465 (Cell reports, 2020)

Assays:
Imp7 = assay: Pull-down from HeLa cytosol, Imp7; type: binding; details: biotinylated peptide, western blot
How it was run: (§1)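 Biotin-DPR bait (5 μg per 10 μl beads) immobilised overnight with 2 mg/ml ovalbumin. Prey bound in B-buffer with 2 mg/ml BSA, washed without BSA, eluted in 2× SDS loading buffer. Two independent replicates.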

Impβ = assay: Pull-down from HeLa cytosol, Impβ; type: binding; details: biotinylated peptide, western blot
How it was run: as §1

Impα3 = assay: Pull-down from HeLa cytosol, Impα3; type: binding; details: biotinylated peptide, western blot
How it was run: as §1

[1] = test system: Impβ (His-S-Impβ, in the absence of Impα); assay: Sedimentation assay, Impβ alone; type: biochemical
How it was run: (§2)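 Protein was 1 µM purified NTR alone, or 500 nM Impα with 500 nM Impβ. Samples were centrifuged 15 min at 21,000 g, 4°C. Equal volumes of supernatant and pellet were analysed by SDS-PAGE with Sypro-Ruby stain or western blot.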

CRM1 = assay: Sedimentation assay, CRM1; type: biochemical
How it was run: as §2

TNPO1 (His-TNPO1) = assay: SDD-AGE oligomer formation, TNPO1; type: biochemical; details: 10-fold molar excess: 2 μM importin, 20 μM TMR-DPR, pH 7.5, 200 mM NaCl, 1 h RT
Impα3 (His-Impα3) = assay: SDD-AGE oligomer formation, Impα3; type: biochemical, rat; details: 10-fold molar excess: 2 μM importin, 20 μM TMR-DPR, pH 7.5, 200 mM NaCl, 1 h RT
[2] = test system: TDP-43 (TDP-43-Tev-MBP/MBP-Tev-TDP-43-GFP); assay: TDP-43 condensate formation with DPRs, microscopy; type: biochemical; details: TMR-labeled DPR, equimolar (1x) or two-fold (2x), 2 μM TDP-43/TDP-43-GFP, Tev cleavage, 200 mM NaCl, pH 7.5
How it was run: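 Size-exclusion-purified TDP-43-MBP-His (2 μM) was mixed with substoichiometric MBP-TDP-43-GFP-His (1:4–1:5). Condensates were imaged by laser scanning confocal microscopy.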

GAPDH in HeLa cytosol = assay: Sedimentation assay from HeLa cytosol, GAPDH; type: biochemical; details: highest GR/PR concentrations
Impb = details: FRET sensors and bead Halo assays; ref Hayes et al., 2019; cited from earlier work
[3] = test system: shuttling reporter (NLS and nuclear export signal); details: HeLa cells incubated with peptides; ref Shi et al., 2017; cited from earlier work
[4] = 10-fold molar excess of TMR-labeled DPR, n = 3
[5] = extremely high concentrations (up to 40x)

## poly-PR: arginine-rich dipeptide repeat protein species; in the experiments mostly PR25
Imp7
  binding in pull-down: bound equally to both poly-GR and poly-PR
Impβ
  binding in pull-down: bound equally to both poly-GR and poly-PR
Impα3
  binding in pull-down: bound equally to both poly-GR and poly-PR
[1]; [4]
  solubility of Impβ: remained mainly soluble
[1]; [5]
  precipitation of Impβ, titration: only partial or no precipitation
CRM1; [4]
  solubility of CRM1: remained mainly soluble
CRM1; [5]
  precipitation of CRM1, titration: only partial or no precipitation
TNPO1 (His-TNPO1)
  oligomer formation of TNPO1 (SDS-resistant): SDS-resis-tant oligomers
Impα3 (His-Impα3)
  oligomer formation of Impα3 (SDS-resistant): SDS-resis-tant oligomers
[2]
  TDP-43 condensate formation: formation of condensates
GAPDH in HeLa cytosol
  precipitation of GAPDH from HeLa cytosol: not precipitated
Impb
  direct binding to Impb in vitro: direct binding
[3]
  import of shuttling reporter: reduced import
